A short description of experiment [1]: Inhibition of NF-kappaB activation in human TNFalpha-stimulated A549 cells preincubated for 2 hrs before TNFalpha challenge measured after 7 hrs post stimulation by luciferase reporter gene assay. It counts as cell-based. In short, it runs like this: (§1)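 Stable κB-luciferase-expressing A549 cells; NF-κB transcription activity read as luciferase signal; single concentration of 20 μM and dose-response experiments.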
(In general: Reporter assays use an easily measured gene product as a stand-in for the process of interest.)

Experiment [2] deals with HEK293. The experiment is described as follows: Inhibition of TNFalpha-stimulated IkappaBalpha protein expression in HEK293 cells at 50 uM after 60 mins by Western blot analysis. It counts as functional, cell-based. As to conditions: Homo sapiens. In short, it runs like this:
(§2)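 HEK 293 cells stimulated with TNF-α with or without test agent; IκBα protein levels assessed by Western blotting at set times after stimulation.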
On the technique in general: Immunoblotting shows a protein as a band on a membrane.

Experiment [3] relates to A549. The experiment is described as follows: Inhibition of NF-kappaB activation in human TNFalpha-stimulated A549 cells at 20 uM preincubated for 2 hrs before TNFalpha challenge measured after 7 hrs post stimulation by luciferase reporter gene assay. It is filed as cell-based. In short, it runs like this:
as §1

For experiment [4], the system named is PANC-1. Description: Growth inhibition of human PANC1 cells at 20 uM after 5 days by alamar blue assay. It is filed as functional, cell-based. The gist of the method:
(§3)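 Hs 766T and PANC-1 pancreatic tumour cells given test agent alone or combined with gemcitabine; growth inhibition measured; data representative of three independent experiments, mean ± SD.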
(Alamar Blue is a resazurin reagent that responds to reducing activity.)

Experiment [5] has as its system HEK293. Description: Inhibition of TNFalpha-stimulated IkappaBalpha protein expression in HEK293 cells at 50 uM after 120 mins by Western blot analysis. The note with it: Homo sapiens. It counts as functional, cell-based. In short, it runs like this: as §2
Experiment [6] deals with PANC-1. Description: Potentiation of gemcitabine-induced induction of apoptosis in human PANC1 cells assessed as activation of caspase 3/7 after 48 hrs by caspase-Glo 3 assay. It is filed as functional, cell-based. The gist of the method:
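PANC-1 cells treated with test agent alone or combined with gemcitabine; caspase 3/7 activity read after 48 hr as apoptosis marker; representative of two independent experiments, mean ± SD.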

Experiment [7] relates to PANC-1. Description: Potentiation of gemcitabine-induced cytotoxicity against human PANC1 cells assessed as cell growth inhibition at 20 uM after 5 days by alamar blue assay. It is filed as functional, cell-based. The gist of the method:
as §3

The test system of experiment [8] is Hs 766. The experiment is described as follows: Growth inhibition of human Hs766T cells at 20 uM after 5 days by alamar blue assay. It counts as functional, cell-based. In short, it runs like this:
as §3

In experiment [9] the test system is Hs 766. Description: Potentiation of gemcitabine-induced cytotoxicity against human Hs766T cells assessed as cell growth inhibition at 20 uM after 5 days by alamar blue assay. It counts as functional, cell-based. In short, it runs like this:
as §3

The subject of experiment [10] is HEK293. Description: Inhibition of TNFalpha-stimulated IkappaBalpha protein expression in HEK293 cells at 50 uM after 30 mins by Western blot analysis. The note with it: Homo sapiens. It is filed as functional, cell-based. The gist of the method: as §2

The source made the active and inactive calls. No cut-off for these calls is given here.

For `COc1cc(/C=C/C(=O)CC(=O)/C=C/c2ccc(O)c(OC)c2)ccc1O` [CURCUMIN], in experiment [1], the IC50 is 20.3 µM.

`COc1ccc2c(c1OC)C(=O)O[C@@H]2[C@H]1c2c(cc3c(c2OC)OCO3)CCN1C` [NOSCAPINE] came in with an IC50 in experiment [1] of 65.2 µM.

In [1], `C=C1C(=O)O[C@@H]2C3O[C@]3(C)CC/C=C(\C)CC[C@@H]12` (some centres undefined) had an IC50 of 4.7 µM.

Compound `COc1cc2ccc1Oc1cc(ccc1OC)CCC(O)CCCC2` (centres undefined) [PLATYCARYNOL] returned a concentration for half-maximal inhibition (IC50) in experiment [1] of 36.4 µM.

Compound `COc1ccc2cc1Oc1cc(ccc1OC)CCC(=O)CCCC2` had a concentration for half-maximal inhibition (IC50) in experiment [1] of 14.3 µM. For the same compound, the inhibition entry in experiment [2], in [3], in experiment [5] and in [10] was “Active” each time. The “growth inhibition (GI)” value in [4] and in experiment [8] was “inactive” each time. Moreover, the outcome in [6] was Active. In addition, the “growth inhibition (GI)” value in experiment [7] and in experiment [9] was “Active” throughout.

What is called IC50 is the midpoint of a concentration-inhibition curve. The low end stands for greater potency in that assay, the high end for weaker potency in that assay.

(Values after ChEMBL document CHEMBL1938279, “Synthesis and evaluation of macrocyclic diarylether heptanoid natural products and their analogs” (Bioorg Med Chem Lett, 2012).)
